Laboratory results reported in ChEMBL document CHEMBL4354819, “Discovery of Novel Small Molecule Dual Inhibitors Targeting Toll-Like Receptors 7 and 8” (J Med Chem, 2019).
Blank lines part the entries; values can stand above or below the compound they belong to.

Key:
[1] = molecular target: T1, Toll-like receptor 7 (Homo sapiens) (UniProt Q9NYK1); experiment: Inhibition of human TLR7 expressed in HEK293 cells assessed as reduction in resiquimod-induced NFkappaB production at 1.5 to 5 uM incubated for 16 hrs by quanti-blue SEAP assay; format: cell-based
T1 sequence (whole entry): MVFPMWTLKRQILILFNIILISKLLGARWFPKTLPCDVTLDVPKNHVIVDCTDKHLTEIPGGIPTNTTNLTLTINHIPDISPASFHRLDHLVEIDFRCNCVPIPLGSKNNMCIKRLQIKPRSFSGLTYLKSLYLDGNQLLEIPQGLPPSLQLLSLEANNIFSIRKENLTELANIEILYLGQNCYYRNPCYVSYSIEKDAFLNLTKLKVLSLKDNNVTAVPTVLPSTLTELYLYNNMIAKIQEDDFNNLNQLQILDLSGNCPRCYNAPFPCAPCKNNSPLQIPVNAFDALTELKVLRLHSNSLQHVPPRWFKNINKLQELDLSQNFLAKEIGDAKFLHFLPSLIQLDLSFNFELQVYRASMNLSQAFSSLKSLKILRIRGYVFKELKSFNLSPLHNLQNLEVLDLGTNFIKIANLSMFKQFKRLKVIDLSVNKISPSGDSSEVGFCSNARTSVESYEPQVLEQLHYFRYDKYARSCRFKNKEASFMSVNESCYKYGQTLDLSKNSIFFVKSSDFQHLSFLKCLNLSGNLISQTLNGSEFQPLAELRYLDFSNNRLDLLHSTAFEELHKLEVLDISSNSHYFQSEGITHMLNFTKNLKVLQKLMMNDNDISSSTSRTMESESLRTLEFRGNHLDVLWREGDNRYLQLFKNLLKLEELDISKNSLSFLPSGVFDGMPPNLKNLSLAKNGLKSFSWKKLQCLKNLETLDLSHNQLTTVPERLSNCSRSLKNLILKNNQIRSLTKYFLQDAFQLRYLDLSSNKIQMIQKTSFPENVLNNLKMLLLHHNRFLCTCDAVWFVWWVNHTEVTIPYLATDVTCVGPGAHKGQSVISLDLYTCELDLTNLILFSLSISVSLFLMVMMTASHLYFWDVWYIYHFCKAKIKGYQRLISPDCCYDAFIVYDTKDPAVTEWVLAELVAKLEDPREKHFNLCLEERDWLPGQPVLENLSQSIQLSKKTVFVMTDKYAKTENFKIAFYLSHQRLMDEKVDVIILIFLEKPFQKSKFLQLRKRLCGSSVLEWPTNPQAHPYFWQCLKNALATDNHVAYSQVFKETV
Procedure, shortened: (§1)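 Selectivity panel in stably transfected HEK 293-Blue cells, each overexpressing one human TLR with an inducible SEAP reporter. Agonists: Pam3CSK4 (TLR1/2), Pam2CSK4 (TLR2/6), poly(I:C) (TLR3), LPS (TLR4), R848 (TLR7/8), ODN 2006 (TLR9). Cells were exposed to compound for 16 h. Activity = (raw − untreated)/(ligand + solvent − untreated), with ligand + solvent set as 100%.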

[2] = molecular target: Toll-like receptor 7 (Homo sapiens) (UniProt Q9NYK1); experiment: Inhibition of human TLR7 expressed in HEK293 cells assessed as reduction in R848-induced NFkappaB production incubated for 16 hrs by quanti-blue SEAP assay; details: concentration not given here
[3] = molecular target: Toll-like receptor 8 (Homo sapiens) (UniProt Q9NR97); experiment: Inhibition of human TLR8 expressed in HEK293 cells assessed as reduction in resiquimod-induced NFkappaB production at 1.5 to 5 uM incubated for 16 hrs by quanti-blue SEAP assay
[4] = molecular target: T2, Toll-like receptor 7 (Homo sapiens, UniProt Q9NYK1); experiment: Inhibition of human TLR7 expressed in HEK293 cells assessed as reduction in R848-induced NFkappaB production incubated for 16 hrs by quanti-blue SEAP assay; format: cell-based
T2 sequence (Q9NYK1 whole entry): T1 sequence (whole entry)
Procedure, shortened: (§2)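 HEK 293-Blue cells stably expressing hTLR7 or hTLR8 with an inducible SEAP reporter were incubated 16 h with compound under 1 µg/mL R848 stimulation. SEAP was read at 620 nm. Data were normalized to the R848 control, and IC50 was taken from concentration-response curves. […] Mean ± s.d., n = 3 independent experiments.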

[5] = molecular target: T3, Toll-like receptor 8 (Homo sapiens, UniProt Q9NR97); experiment: Inhibition of human TLR8 expressed in HEK293 cells assessed as reduction in R848-induced NFkappaB production incubated for 16 hrs by quanti-blue SEAP assay; format: cell-based; procedure, shortened: as §2
T3 sequence (Q9NR97 whole entry): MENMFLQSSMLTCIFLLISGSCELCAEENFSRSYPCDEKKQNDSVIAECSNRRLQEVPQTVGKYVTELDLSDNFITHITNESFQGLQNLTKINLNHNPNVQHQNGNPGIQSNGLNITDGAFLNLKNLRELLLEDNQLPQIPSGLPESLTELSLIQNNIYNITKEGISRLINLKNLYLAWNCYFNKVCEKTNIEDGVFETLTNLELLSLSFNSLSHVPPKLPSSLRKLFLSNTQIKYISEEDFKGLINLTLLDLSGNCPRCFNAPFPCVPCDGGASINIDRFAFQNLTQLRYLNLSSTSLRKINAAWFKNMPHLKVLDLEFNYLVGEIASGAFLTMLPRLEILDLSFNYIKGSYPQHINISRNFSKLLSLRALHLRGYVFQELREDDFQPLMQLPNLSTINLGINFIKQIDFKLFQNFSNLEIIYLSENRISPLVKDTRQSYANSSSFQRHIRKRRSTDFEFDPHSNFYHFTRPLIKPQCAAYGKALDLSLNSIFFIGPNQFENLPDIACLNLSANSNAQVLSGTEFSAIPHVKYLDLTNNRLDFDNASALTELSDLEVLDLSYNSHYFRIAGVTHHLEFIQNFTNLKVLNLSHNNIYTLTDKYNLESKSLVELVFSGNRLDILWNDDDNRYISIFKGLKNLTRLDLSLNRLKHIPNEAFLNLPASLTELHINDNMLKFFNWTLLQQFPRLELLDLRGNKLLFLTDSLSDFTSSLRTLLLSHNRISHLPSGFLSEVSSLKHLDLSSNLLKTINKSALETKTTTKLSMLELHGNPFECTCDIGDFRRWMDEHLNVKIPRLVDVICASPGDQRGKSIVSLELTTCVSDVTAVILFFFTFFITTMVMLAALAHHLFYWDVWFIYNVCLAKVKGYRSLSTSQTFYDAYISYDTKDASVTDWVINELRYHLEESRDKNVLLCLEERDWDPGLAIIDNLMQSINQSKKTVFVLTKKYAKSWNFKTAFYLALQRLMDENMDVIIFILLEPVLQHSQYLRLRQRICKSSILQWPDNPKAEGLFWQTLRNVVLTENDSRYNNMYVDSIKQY

[6] = molecular target: T4, Toll-like receptor 8 (Homo sapiens) (UniProt Q9NR97); experiment: Inhibition of human TLR8 expressed in HEK293 cells assessed as reduction in R848-induced NFkappaB production at 50 uM incubated for 16 hrs by quanti-blue SEAP assay relative to control; format: cell-based; procedure, shortened: as §2
T4 sequence (whole entry): T3 sequence (Q9NR97 whole entry)

[7] = molecular target: T4, Toll-like receptor 8 (Homo sapiens); experiment: Inhibition of human TLR8 expressed in HEK293 cells assessed as reduction in R848-induced NFkappaB production at 1.5 to 5 uM incubated for 16 hrs by quanti-blue SEAP assay; format: cell-based; procedure, shortened: as §1
[8] = molecular target: T1, Toll-like receptor 7 (Homo sapiens); experiment: Inhibition of human TLR7 expressed in HEK293 cells assessed as reduction in R848-induced NFkappaB production at 50 uM incubated for 16 hrs by quanti-blue SEAP assay relative to control; format: cell-based; procedure, shortened: as §2

SMILES: O=C(Nc1cccc(Oc2cc(C(F)(F)F)cc(C(F)(F)F)c2)c1)c1c(F)cccc1Cl
inhibition [1]: 0%

SMILES: CN(C(=O)c1c(F)cccc1Cl)c1ccc(Oc2cc(C(F)(F)F)cc(C(F)(F)F)c2)cc1
inhibition [2]: 0%
IC50 [3]: 2900 nM

SMILES: O=C(Nc1ccc(Oc2cc(C(F)(F)F)cc(C(F)(F)F)c2)cc1)c1ccc(I)cc1F
IC50 [4]: > 50 µM
IC50 [5]: > 50000 nM

SMILES: O=C(Nc1ccc(Oc2cc(C(F)(F)F)cc(C(F)(F)F)c2)cc1)c1cc(I)ccc1F
inhibition [6]: 20 to 30%
inhibition [1]: 0%

SMILES: O=S(=O)(Nc1ccc(Oc2cc(C(F)(F)F)cc(C(F)(F)F)c2)cc1)c1c(F)cccc1Cl
inhibition [1]: 0%
inhibition [7]: 0%

SMILES: Nc1c(Cl)cccc1Oc1ccc(-c2nnco2)cc1
IC50 [5]: 5290 nM

SMILES: O=C(Nc1ccc(Oc2cc(I)cc(C(F)(F)F)c2)cc1)c1c(F)cccc1Cl
IC50 [5]: > 5000 nM

SMILES: O=C(Nc1ccc(Oc2cc(C(F)(F)F)cc(C(F)(F)F)c2)cc1)c1ccc(O)cc1F
IC50 [5]: > 50000 nM
inhibition [1]: 0%

SMILES: c1ccc(Oc2ccc(-c3nnco3)cc2)cc1
IC50 [5]: 7260 nM

SMILES: O=[N+]([O-])c1c(Cl)cccc1Oc1ccc(-c2nnco2)cc1
IC50 [5]: 770 nM

SMILES: Nc1cccc(F)c1C(=O)Nc1ccc(Oc2cc(C(F)(F)F)cc(C(F)(F)F)c2)cc1
inhibition [6]: 20 to 30%
inhibition [8]: 20 to 30%

SMILES: C#Cc1cccc(F)c1C(=O)Nc1ccc(Oc2cc(C(F)(F)F)cc(C(F)(F)F)c2)cc1
inhibition [1]: 0%
inhibition [7]: 0%

SMILES: O=C(Nc1ccc(Oc2cc(O)cc(C(F)(F)F)c2)cc1)c1c(F)cccc1Cl
inhibition [1]: 0%
inhibition [7]: 0%

SMILES: O=C(Nc1ccc(Oc2cc(C(F)(F)F)cc(C(F)(F)F)c2)cc1)c1ccco1
inhibition [1]: 0%
inhibition [7]: 0%

SMILES: O=C(Nc1ccc(Oc2cc(C(F)(F)F)cc(C(F)(F)F)c2)cc1)c1ccccc1F
IC50 [4]: > 50 µM
IC50 [5]: 3000 nM

SMILES: O=C(Nc1ccc(Oc2cc(C(F)(F)F)cc(C(F)(F)F)c2)cc1)c1ncccc1F
IC50 [4]: > 50 µM
inhibition [7]: 0%

SMILES: O=C(Nc1c(F)cccc1Cl)c1ccc(Oc2cc(C(F)(F)F)cc(C(F)(F)F)c2)cc1
inhibition [2]: 0%
IC50 [3]: 7100 nM

SMILES: O=C(Nc1ccc(Oc2cc(C(F)(F)F)cc(C(F)(F)F)c2)cc1O)c1c(F)cccc1Cl
IC50 [5]: 4020 nM
inhibition [1]: 0%

SMILES: O=C(Nc1ccc(Oc2cccc(C(F)(F)F)c2)cc1)c1c(F)cccc1Cl
IC50 [4]: 2.65 µM
IC50 [5]: 2410 nM

SMILES: Fc1cccc(Cl)c1CNc1ccc(Oc2cc(C(F)(F)F)cc(C(F)(F)F)c2)cc1
IC50 [4]: > 50 µM
IC50 [5]: > 50000 nM

SMILES: O=C(Nc1ccc(Oc2cc(Cl)cc(C(F)(F)F)c2)cc1)c1c(F)cccc1Cl
IC50 [5]: 2040 nM

SMILES: O=C(Nc1ccc(Oc2cc(F)cc(C(F)(F)F)c2)cc1)c1c(F)cccc1Cl
IC50 [5]: 1590 nM

SMILES: O=C(Nc1ccc(Oc2cc(Br)cc(C(F)(F)F)c2)cc1)c1c(F)cccc1Cl
IC50 [5]: 2320 nM

SMILES: O=C(Nc1ccc(Oc2cc(C(F)(F)F)cc(C(F)(F)F)c2)cc1)c1sccc1Cl
IC50 [5]: 3200 nM
inhibition [1]: 0%

SMILES: O=C(Nc1ccc(Oc2cc(C(F)(F)F)cc(C(F)(F)F)c2)cc1)c1c(F)c(F)c(F)c(F)c1F
inhibition [1]: 0%
inhibition [7]: 0%

SMILES: O=C(Nc1ccc(Oc2cc(C(F)(F)F)cc(C(F)(F)F)c2)cc1)c1c(F)cccc1Br
IC50 [4]: 1 µM
IC50 [5]: 6000 nM

SMILES: O=C(Nc1cc(C(F)(F)F)cc(C(F)(F)F)c1)c1c(F)cccc1Cl
inhibition [2]: 0%
IC50 [3]: 1400 nM

SMILES: Cc1nnc(-c2ccc(C(=O)Oc3cccc(Cl)c3C#N)cc2)o1
inhibition [7]: 0%

Further lines, results first:

IC50 [5]: 1110 nM
inhibition [8]: 20 to 30%
SMILES: O=C(Nc1ccc(Oc2cc(C(F)(F)F)cc(C(F)(F)F)c2)cc1)c1cc(Cl)ccc1F

inhibition [6]: 20 to 30%
inhibition [8]: 20 to 30%
SMILES: O=C(Nc1ccc(Oc2cc(C(F)(F)F)cc(C(F)(F)F)c2)cc1)c1c(F)cccc1C(F)(F)F

inhibition [1]: 0%
inhibition [7]: 0%
SMILES: Fc1cccc(I)c1-c1nc2cc(Oc3cc(C(F)(F)F)cc(C(F)(F)F)c3)ccc2[nH]1

IC50 [5]: 2520 nM
SMILES: N#Cc1c(Cl)cccc1COc1ccc(-c2nnco2)cc1

inhibition [1]: 0%
inhibition [7]: 0%
SMILES: O=C(Nc1ccc(Oc2cc(C(F)(F)F)cc(C(F)(F)F)c2)cc1)C1CCCCC1

IC50 [4]: > 50 µM
inhibition [6]: 20 to 30%
SMILES: O=C(Nc1ccc(Oc2cc(C(F)(F)F)cc(C(F)(F)F)c2)cc1)c1ccc2nc[nH]c2c1

IC50 [4]: 4.73 µM
IC50 [5]: 2630 nM
SMILES: O=C(Nc1ccc(Oc2cc(C(F)(F)F)cc(C(F)(F)F)c2)cc1O)c1c(F)cccc1I

inhibition [1]: 0%
inhibition [7]: 0%
SMILES: O=S(=O)(Nc1ccc(Oc2cc(C(F)(F)F)cc(C(F)(F)F)c2)cc1)c1ccccc1F

inhibition [7]: 0%
SMILES: O=C(Nc1ccc(Oc2cc(C(F)(F)F)cc(C(F)(F)F)c2)cc1)c1c(F)cccc1F

IC50 [4]: > 50 µM
inhibition [6]: 20 to 30%
SMILES: O=C(Nc1ccc(Oc2cc(C(F)(F)F)cc(C(F)(F)F)c2)cc1)c1ccc2[nH]ccc2c1

IC50 [4]: > 50 µM
IC50 [5]: > 50000 nM
SMILES: Nc1ccc(C(=O)Nc2ccc(Oc3cc(C(F)(F)F)cc(C(F)(F)F)c3)cc2)c(F)c1

IC50 [4]: > 50 µM
IC50 [5]: > 50000 nM
SMILES: O=C(Nc1ccc(Oc2cc(C(F)(F)F)cc(C(F)(F)F)c2)cc1)c1c(F)cccc1OC(F)(F)F

IC50 [5]: 880 nM
SMILES: N#Cc1c(Br)cccc1Oc1ccc(-c2nnco2)cc1

inhibition [7]: 0%
SMILES: N#Cc1c(Cl)cccc1Oc1ccc(-c2ncco2)cc1

inhibition [6]: 20 to 30%
inhibition [8]: 20 to 30%
SMILES: O=C(Nc1ccc(Oc2cc(C(F)(F)F)cc(C(F)(F)F)c2)cc1)c1c(O)cccc1F
